{"source": "ChEMBL document CHEMBL4680238", "about": "“Novel octapeptide-DTX prodrugs targeting MMP-7 as effective agents for the treatment of colorectal cancer with lower systemic toxicity” (Eur J Med Chem, 2020)", "key": {"[1]": {"test": "Toxicity in ip dosed Kunming mouse measured for 14 days", "assay_type": "organism-based", "details": "in vivo, time 14 day; call rule not given here", "outline": "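Healthy Kunming mice of both sexes, 20 ± 2 g, randomised into 5 groups of 10 matched for weight and size. Compound given once intraperitoneally at 400, 300, 250 or 150 mg/kg in formulation solvent (0.5% DMSO, 5% castor oil, 5% ethanol, 89.5% saline), 0.1 mL per 10 g; vehicle controls received solvent. Deaths recorded daily for 14 days; LD50 by Bliss method.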"}, "[2]": {"test": "Toxicity in BALB/c nude mouse xenografted with human HCT-116 cells assessed as disordered myocardial fiber in heart at 11.73 mg/kg, ip administered once for every 7 days for 14 days by H and E staining based assay", "assay_type": "organism-based", "details": "in vivo, 336 h, time 14 day", "outline": "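At the end of the 14-day ip xenograft study (HCT116, BALB/c nude), heart and liver were collected from vehicle and molar-equivalent dose groups. Tissues fixed in 10% formalin in PBS and stained with H&E. Liver examined at 400×, heart at 100×.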"}, "[3]": {"test": "Half life in Sprague-Dawley rat at 5 mg/kg, iv measured up to 72 hrs by LC-MS/MS analysis", "assay_type": "ADME, organism-based", "details": "in vivo", "outline": "(§1)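 Male SD rats (180-200 g), fasted 12 h with free water, n = 3 per group. Single tail-vein dose of 5 mg/kg in 0.5% DMSO/5% castor oil/5% ethanol/89.5% saline. Retro-orbital blood drawn 0.083-72 h with heparin. Plasma protein-precipitated with methanol containing paclitaxel internal standard, then analysed by LC-MS/MS. Parameters from non-compartmental analysis, mean ± SD. For the DTX group, parameters were calculated after converting dose to the molar equivalent of the prodrug.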"}, "[4]": {"test": "AUC (0 to t) in Sprague-Dawley rat at 5 mg/kg, iv measured up to 72 hrs by LC-MS/MS analysis", "assay_type": "ADME, organism-based", "design": "route intravenous, dose 5 mg/kg, time <=72", "details": "in vivo", "outline": "as §1"}, "[5]": {"test": "Half life of compound in PBS buffer at pH 7.4 at 50 ug/ml up to 72 hrs by RP-HPLC analysis", "assay_type": "physicochemical", "details": "dose 50 µg/ml"}, "[6]": {"test": "Toxicity in BALB/c nude mouse xenografted with human HCT-116 cells assessed as reduction in body weight at 11.7 mg/kg, ip administered once for every 7 days for 14 days relative to control", "assay_type": "organism-based", "design": "scale not given: the % may be the effect or the level left", "details": "in vivo, 336 h, time 14 day", "outline": "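HCT116 s.c. xenografts in male BALB/c nude mice, n = 6 per group. Dosing was ip once every 7 days for 2 weeks in DMSO/castor oil/ethanol/saline; vehicle controls got solvent. Body weight recorded every other day or every three days. Weight loss taken at day 14. Mean ± SD.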"}, "HCT-116 [7]": {"test_system": "HCT-116", "test": "Cytotoxicity against human HCT-116 cells assessed as reduction in cell viability after 48 hrs by MTT assay", "assay_type": "functional, cell-based", "details": "HCT-116, 48 h", "outline": "(§2)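 Cells seeded at 5000/well and precultured 1 day. HCT116 grown in McCoy's 5A + 10% FBS; SW620 and HEK293 in DMEM + 10% FBS; CCD18Co in DMEM + 15% FBS. Compounds from 0.1 M DMSO stocks were tested at 10^-10 to 10^-4 mol/L in sixplicate: HCT116 and HEK293 for 48 h, SW620 and CCD18Co for 72 h, at 37 °C, 5% CO2. MTT (5 mg/mL) added for 4 h, then A570 read; IC50 estimated.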"}, "HEK293": {"test_system": "HEK293", "test": "Cytotoxicity against HEK293 cells assessed as reduction in cell viability after 48 hrs by MTT assay", "assay_type": "cell-based", "details": "Homo sapiens, HEK293, 48 h", "outline": "as §2"}, "HCT-116 [8]": {"test_system": "HCT-116", "test": "Antitumour activity against human HCT-116 cells xenografted in BALB/c nude mouse assessed as tumour growth inhibition at 23.4 mg/kg, ip administered once for every 7 days for 14 days relative to control", "assay_type": "functional", "details": "HCT-116, ip, 336 h, time 14 day, read-out: TGI", "outline": "(§3)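 Male BALB/c nude mice received s.c. HCT116 cells (2 × 10^6 in 0.2 mL PBS). Once tumours reached 100-200 mm3, mice were randomized into groups of six. Dosing was ip, 0.1 mL/10 g, once every 7 days, in DMSO 0.5%/castor oil 5%/ethanol 5%/saline 89.5%; vehicle controls got solvent. Caliper volume V = L×W²×0.52 read every 2-3 days. Tumours excised and weighed on day 14.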"}, "[9]": {"test": "Drug uptake in BALB/c nude mouse xenografted with human HCT-116 cells assessed as drug level in heart at 5 mg/kg, iv measured up to 24 hrs by LC-MS/MS analysis", "assay_type": "ADME, organism-based", "details": "in vivo", "outline": "(§4)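 Male BALB/c nude mice bearing s.c. HCT116 tumours (200-300 mm3), 20 per group. Single tail-vein dose of 5 mg/kg. Five mice per group killed at 0.5, 4, 8 and 24 h and heart-perfused with PBS. Tissues homogenized in saline (4 µL/mg) and precipitated with methanol containing paclitaxel internal standard. Prodrug, released DTX and free DTX measured by LC-MS/MS.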"}, "[10]": {"test": "Drug uptake in BALB/c nude mouse xenografted with human HCT-116 cells assessed as drug level in kidney at 5 mg/kg, iv measured up to 24 hrs by LC-MS/MS analysis", "assay_type": "ADME, organism-based", "details": "in vivo", "outline": "as §4"}, "[11]": {"test": "Toxicity in BALB/c nude mouse xenografted with human HCT-116 cells assessed as reduction in body weight at 5.85 mg/kg, ip administered once for every 7 days for 14 days relative to control", "assay_type": "organism-based", "design": "scale not given: the % may be the effect or the level left", "details": "in vivo, 336 h, time 14 day", "outline": "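HCT116 cells (2 × 10^6 in 0.2 mL PBS) inoculated subcutaneously into male BALB/c nude mice; at mean tumor volume 100-200 mm3, randomized, six mice per group. Dosed intraperitoneally once every 7 days in DMSO (0.5%)/castor oil (5%)/ethanol (5%)/saline (89.5%), 0.1 mL per 10 g; vehicle controls received solvent. Body weight monitored every other day or three days; mice weighed on day 14.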"}, "[12]": {"test": "Half life in Sprague-Dawley rat assessed as docetaxel level at 5 mg/kg, iv measured up to 72 hrs by LC-MS/MS analysis", "assay_type": "ADME, organism-based", "details": "in vivo", "outline": "as §1"}, "HCT-116 [13]": {"test_system": "HCT-116", "test": "Antitumour activity against human HCT-116 cells xenografted in BALB/c nude mouse assessed as tumour growth inhibition at 11.7 mg/kg, ip administered once for every 7 days for 14 days relative to control", "assay_type": "functional", "details": "HCT-116, ip, 336 h, time 14 day, read-out: TGI", "outline": "as §3"}, "[14]": {"test": "AUC (0 to infinity) in Sprague-Dawley rat at 5 mg/kg, iv measured up to 72 hrs by LC-MS/MS analysis", "assay_type": "ADME, organism-based", "design": "route intravenous, dose 5 mg/kg, time <=72", "details": "Sprague-Dawley, in vivo", "outline": "as §1"}}, "note": "Residues, ends and D or L forms follow the SMILES beside them. *: point of attachment. X1 = CC(=O)O[C@@]12CO[C@@H]1C[C@H](O)[C@@]1(C)C(=O)[C@H](O)C3=C(C)[C@@H](OC(=O)[C@H](OC(=O)OCc4ccc(N*)cc4)[C@@H](NC(=O)OC(C)(C)C)c4ccccc4)C[C@@](O)([C@@H](OC(=O)c4ccccc4)[C@H]21)C3(C)C"}
{"smiles": "CC[C@H](C)[C@H](NC(=O)CNC(=O)[C@H](CCC(N)=O)NC(=O)[C@@H]1CCCN1C(=O)CNC(C)=O)C(=O)N[C@@H](C)C(=O)N[C@@H](CCSC)C(=O)N[C@@H](CCC(N)=O)C(=O)N[C@@H](CC(C)C)C(=O)Nc1ccc(COC(=O)O[C@@H](C(=O)O[C@H]2C[C@@]3(O)[C@@H](OC(=O)c4ccccc4)[C@@H]4[C@]5(OC(C)=O)CO[C@@H]5C[C@H](O)[C@@]4(C)C(=O)[C@H](O)C(=C2C)C3(C)C)[C@@H](NC(=O)OC(C)(C)C)c2ccccc2)cc1", "note": "(Ac-GPQGIAMQL-X1)", "values": [{"measurement": "LD50 at 336 h", "setting": "[1]", "result": 245, "unit": "mg/kg"}, {"measurement": "Activity", "setting": "[2]", "result": "Non-Toxic"}, {"measurement": "half-life", "setting": "[3]", "result": 12.8, "unit": "h"}, {"measurement": "AUC(0-t) at 72 h", "setting": "[4]", "result": 9.07, "unit": "µg·h/mL"}, {"measurement": "half-life at 50 ug/ml", "setting": "[5]", "result": "> 72", "unit": "h"}, {"measurement": "Activity", "setting": "[6]", "result": 8.5, "unit": "%"}, {"measurement": "IC50", "setting": "HCT-116 [7]", "result": 0.0091, "unit": "µM"}, {"measurement": "IC50", "setting": "HEK293", "result": 137, "unit": "µM"}, {"measurement": "inhibition in vivo at 23.4 mg/kg", "setting": "HCT-116 [8]", "result": 56.1, "unit": "%"}, {"measurement": "Drug uptake", "setting": "[9]", "result": "Active"}, {"measurement": "Drug uptake", "setting": "[10]", "result": "Active"}, {"measurement": "Activity", "setting": "[11]", "result": 4.9, "unit": "%"}, {"measurement": "t1/2", "setting": "[12]", "result": 7.03, "unit": "h"}, {"measurement": "inhibition in vivo at 11.7 mg/kg", "setting": "HCT-116 [13]", "result": 46.3, "unit": "%"}, {"measurement": "AUC(0-inf)", "setting": "[14]", "result": 9.24, "unit": "µg·h/mL"}]}
